ChEMBL document CHEMBL3045286, “Citrus limonoids and their semisynthetic derivatives as antifeedant agents against Spodoptera frugiperda larvae. A structure-activity relationship study” (2002)

Tested on: Spodoptera frugiperda
Assay: Antifeedant activity against larvae of Spodoptera frugiperda (fall armyworm) at 100 ppm measured every 30 min for 8 hr by binary choice assay relative to control
Format: functional
How it was run: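 Final-stadium larvae aged […], reared on wheatgerm diet, starved 2 h, then held singly in Petri dishes with control and treatment glass-fiber disks (2.1 cm). All disks carried 100 µL of 0.05 M sucrose. Treatment disks received compound in acetone and control disks acetone alone; disks were dried and weighed before and after. Ten larvae per compound. Feeding index = [(C − T)/(C + T)]%, mean ± SEM, Wilcoxon matched-pairs test.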

Row | Compound | AFI [%]
1 | CO/N=C1\C[C@H]2C(C)(C)OC(=O)C=C[C@]2(C)[C@H]2CC[C@@]3(C)[C@@H](c4ccoc4)OC(=O)[C@H]4O[C@]43[C@]12C [OBACUNONE-7-METHOXIME] | 29
2 | CO/N=C1\C[C@H]2C(C)(C)OC(=O)C[C@H](OC(C)=O)[C@]2(C)[C@H]2CC[C@@]3(C)[C@@H](c4ccoc4)OC(=O)[C@H]4O[C@]43[C@]12C [NOMILIN-7-METHOXIME] | 38
3 | CC(=O)O[C@@H]1C[C@H]2C(C)(C)O[C@H]3CC(=O)OC[C@]32[C@H]2CC[C@@]3(C)[C@@H](c4ccoc4)OC(=O)[C@H]4O[C@]43[C@@]21C [LIMONYL ACETATE] | 45
4 | CC1(C)OC(=O)CC[C@]2(C)[C@H]3CC[C@@]4(C)[C@@H](c5ccoc5)OC(=O)[C@H]5O[C@]54[C@]3(C)C(=O)C[C@@H]12 [1,2-DIDEHYDRO-OBACUNONE] | 53
5 | CC(=O)O[C@H]1CC(=O)OC(C)(C)[C@@H]2CC(=O)[C@]3(C)[C@H](CC[C@@]4(C)[C@@H](c5ccoc5)OC(=O)[C@H]5O[C@]543)[C@@]12C [NOMILIN] | 56
6 | CC(=O)O/N=C1\C[C@H]2C(C)(C)OC(=O)C[C@H](OC(C)=O)[C@]2(C)[C@H]2CC[C@@]3(C)[C@@H](c4ccoc4)OC(=O)[C@H]4O[C@]43[C@]12C [NOMILIN-7-OXIME ACETATE] | 41
7 | CC1(C)O[C@H]2CC(=O)OC[C@]23[C@H]2CC[C@@]4(C)[C@@H](c5ccoc5)OC(=O)[C@H]5O[C@]54[C@]2(C)[C@@H](O)C[C@@H]13 [EPILIMONOL] | 56
8 | CC1(C)OC(=O)C=C[C@]2(C)[C@H]3CC[C@@]4(C)[C@@H](c5ccoc5)OC(=O)[C@H]5O[C@]54[C@]3(C)[C@H](O)C[C@@H]12 [7-ALPHA-OBACUNOL] | 53
9 | CC1(C)O[C@H]2CC(=O)OC[C@]23[C@H]2CC[C@@]4(C)[C@@H](c5ccoc5)OC(=O)[C@H]5O[C@]54[C@]2(C)[C@H](O)C[C@@H]13 [LIMONOL] | 68
10 | CC1(C)O[C@H]2CC(=O)OC[C@]23[C@H]2CC[C@@]4(C)[C@@H](c5ccoc5)OC(=O)[C@H]5O[C@]54[C@]2(C)/C(=N/O)C[C@@H]13 [LIMONIN-7-OXIME] | 68
11 | CC(=O)O[C@@H]1C[C@H]2C(C)(C)OC(=O)C=C[C@]2(C)[C@H]2CC[C@@]3(C)[C@@H](c4ccoc4)OC(=O)[C@H]4O[C@]43[C@@]21C [7-ALPHA-OBACUNYL ACETATE] | 24
12 | CC(=O)O[C@H]1C[C@H]2C(C)(C)O[C@H]3CC(=O)OC[C@]32[C@H]2CC[C@@]3(C)[C@@H](c4ccoc4)OC(=O)[C@H]4O[C@]43[C@]12C [EPI-LIMONYL ACETATE] | 26
13 | CC1(C)O[C@H]2CC(=O)OC[C@]23[C@H]2CC[C@@]4(C)[C@@H]([C@H]5CCOC5)OC(=O)[C@H]5O[C@]54[C@]2(C)C(=O)C[C@@H]13 [EPI-PERHYDROLIMONIN] | 45
14 | CC(=O)O[C@H]1CC(=O)OC(C)(C)[C@@H]2C/C(=N\O)[C@]3(C)[C@H](CC[C@@]4(C)[C@@H](c5ccoc5)OC(=O)[C@H]5O[C@]543)[C@@]12C [NOMILIN-7-OXIME] | 35
15 | CC(=O)O/N=C1\C[C@H]2C(C)(C)OC(=O)C=C[C@]2(C)[C@H]2CC[C@@]3(C)[C@@H](c4ccoc4)OC(=O)[C@H]4O[C@]43[C@]12C [OBACUNONE-7-OXIME ACETATE] | 21
16 | CC1(C)OC(=O)C=C[C@]2(C)[C@H]3CC[C@@]4(C)[C@@H](c5ccoc5)OC(=O)[C@H]5O[C@]54[C@]3(C)[C@@H](O)C[C@@H]12 [7-BETA-OBACUNOL] | 35
17 | CC(=O)O[C@H]1CC(=O)OC(C)(C)[C@@H]2C[C@H](OC(C)=O)[C@]3(C)[C@H](CC[C@@]4(C)[C@@H](c5ccoc5)OC(=O)[C@H]5O[C@@]534)[C@@]12C [7-BETA-NOMILYL ACETATE] | 46
18 | CC(=O)O[C@H]1CC(=O)OC(C)(C)[C@@H]2C[C@@H](O)[C@]3(C)[C@H](CC[C@@]4(C)[C@@H](c5ccoc5)OC(=O)[C@H]5O[C@@]534)[C@@]12C [7-ALPHA-NOMILOL] | 46
19 | CC1(C)O[C@H]2CC(=O)OC[C@]23[C@H]2CC[C@@]4(C)[C@H](c5ccoc5)OC(=O)[C@H]5O[C@]54[C@]2(C)C(=O)C[C@@H]13 [LIMONIN] | 87
20 | CC1(C)O[C@H]2CC(=O)OC[C@]23[C@H]2CC[C@@]4(C)[C@@H]([C@@H]5CCOC5)OC(=O)[C@H]5O[C@]54[C@]2(C)C(=O)C[C@@H]13 [PERHYDROLIMONIN] | 29
21 | CC1(C)OC(=O)C=C[C@]2(C)[C@H]3CC[C@@]4(C)[C@@H](c5ccoc5)OC(=O)[C@H]5O[C@]54[C@]3(C)/C(=N/O)C[C@@H]12 [OBACUNONE-7-OXIME] | 25
22 | CC(=O)O/N=C1\C[C@H]2C(C)(C)O[C@H]3CC(=O)OC[C@]32[C@H]2CC[C@@]3(C)[C@@H](c4ccoc4)OC(=O)[C@H]4O[C@]43[C@]12C [LIMONIN-7-OXIME ACETATE] | 45
23 | CC1(C)OC(=O)C=C[C@]2(C)[C@H]3CC[C@@]4(C)[C@H](c5ccoc5)OC(=O)[C@H]5O[C@]54[C@]3(C)C(=O)C[C@@H]12 [OBACUNONE] | 68
24 | CO/N=C1\C[C@H]2C(C)(C)O[C@H]3CC(=O)OC[C@]32[C@H]2CC[C@@]3(C)[C@@H](c4ccoc4)OC(=O)[C@H]4O[C@]43[C@]12C [LIMONIN-7-METHOXIME] | 76
25 | CC(=O)O[C@H]1C[C@H]2C(C)(C)OC(=O)C=C[C@]2(C)[C@H]2CC[C@@]3(C)[C@@H](c4ccoc4)OC(=O)[C@H]4O[C@]43[C@]12C [7-BETA-OBACUNYL ACETATE] | 26
26 | CC(=O)O[C@H]1CC(=O)OC(C)(C)[C@@H]2C[C@H](O)[C@]3(C)[C@H](CC[C@@]4(C)[C@@H](c5ccoc5)OC(=O)[C@H]5O[C@@]534)[C@@]12C [7-BETA-NOMILOL] | 35
